Assay results reported in ChEMBL document CHEMBL1144927, “Discovery of a novel and highly potent noncompetitive AMPA receptor antagonist” (2003).

Legend:
[1] = Anticonvulsant activity against audiogenic seizures in DBA/2 mice 30 min after intraperitoneal administration (clonic phase); type: functional; details: Mus musculus, ip, 0.5 h
Summary of the method: (§1)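 DBA/2 mice, genetically susceptible to sound-induced seizures (8-12 g, 22-25 days old, either sex), were dosed ip in groups of 10 with vehicle or each dose. Dosing solution was freshly prepared in 50% DMSO/50% sterile 0.9% saline. Mice received auditory stimulation 30 min later and were scored for latency and incidence of seizure phases. ED50 per phase was fitted by Litchfield-Wilcoxon, with 95% confidence limits.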

[2] = Anticonvulsant activity against audiogenic seizures in DBA/2 mice 30 min after intraperitoneal administration (tonic phase); type: functional; details: Mus musculus, ip, 0.5 h; summary of the method: as §1

| SMILES | ED50 [1] [µmol/kg] | ED50 [2] [µmol/kg] |
| --- | --- | --- |
| COc1cc2c(cc1OC)C(c1ccc(N)cc1)=NNC(=O)C2 | 15 | – |
| COc1cc2c(cc1OC)C(c1ccc(F)cc1)N(C(C)=O)CC2 (stereo not given) | 36.8 | 18 |
| COc1cc2c(cc1OC)C(c1ccc(Br)cc1)N(C(C)=O)CC2 (stereo not given) | 43.1 | 16.5 |
| COc1cc2c(cc1OC)C(c1ccc([N+](=O)[O-])cc1)N(C(C)=O)CC2 (stereo not given) | > 100 | > 100 |
| COc1cc2c(cc1OC)C(c1ccc(Cl)cc1)N(C(C)=O)CC2 (stereo not given) | 4.2 | 2.4 |
| COc1cc2c(cc1OC)C(c1ccccc1)N(C(C)=O)CC2 (stereo not given) | 53.5 | 37.7 |
| COc1cc2c(cc1OC)C(c1ccc(N)cc1)N(C(C)=O)CC2 (stereo not given) | 32.1 | 21.1 |
| CC(=O)N1N=C(c2ccc(N)cc2)c2cc3c(cc2C[C@H]1C)OCO3 [TALAMPANEL] | 13.4 | 9.7 |
